Shown is part of a subset that was picked to be rich in hits.
YB-1 expr inh = inhibitors of YB-1 gene expression, primary screen, cell-based, fluorescence. U2OS, qRT-PCR YB-1 vs CDIP delta delta Cp, 16 h; active compounds read high; zero = DMSO, each unit about twofold. delta delta Cp (YB-1 minus CDIP) (no concentration beside the values). 30,000 compounds, 0.37% hits;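 active means delta delta Cp rounded down to an integer at or above 3, about 3 SD of DMSO wells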;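 further: higher means less YB-1 transcript or more CDIP transcript relative to DMSO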
T cruzi intra = inhibitors of intracellular Trypanosoma cruzi, primary screen, cell-based, plate reader, single point, set 2 | intracellular Trypanosoma cruzi in host cells | activity score (inhibition), % at 5.01 µM | 22,000 compounds, 4.9% hits | AID 651903, 2012; in the data active means activity score above about 55%;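 further: parasites and compound incubated about four days before reading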
INS-1E ATP HTS = protection of INS-1E cells from cytokine death, primary screen, ATP luminescence, single point. INS-1E cytokine-induced death, 48 h; normalised: neutral wells 0, positive control 100. protection from cytokine-induced ATP loss, % at 10 µM. 20,000 compounds, 0.1% hits. AID 488910, 2010;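 active means mean replicate protection from cytokine-induced ATP loss at least 50% and at least 75% of replicates each reaching 50%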
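Test system: INS-1E rat cells | Quantity: 8000 cells per well | Medium: Phenol-red-free RPMI with 5% fetal bovine serum | Reagent: Cytokine cocktail of IFN-γ, TNF-α and IL-1β | Doses: One compound concentration, pin transfer | Timing: 48 h co-treatment, 10 min post-lysis read | Technique: Luminescent ATP assay (CellTiter-Glo)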
A number is an active result; i = inactive; nt = no result shown.

SMILES | YB-1 expr inh | T cruzi intra | INS-1E ATP HTS
COc1ccc(S(=O)(=O)N(C)C[C@H]2Oc3ccc(NC(=O)Nc4ccc(C(F)(F)F)cc4)cc3CC(=O)N([C@H](C)CO)C[C@H]2C)cc1 | i | 65 | i
O=[n+]1c(CO)c(CO)n([O-])c2ccccc21 | i | nt | nt
Cc1noc(C)c1S(=O)(=O)Nc1ccc2c(c1)CC(=O)N([C@H](C)CO)C[C@@H](C)[C@@H](CN(C)Cc1ccc(-c3ccccc3)cc1)O2 | i | 60 | i
C[C@H](CO)N1C[C@H](C)[C@H](CN(C)Cc2ccc(Oc3ccccc3)cc2)Oc2c(NC(=O)Nc3ccc(C(F)(F)F)cc3)cccc2C1=O | i | 62 | i
C[C@@H]1CN([C@@H](C)CO)C(=O)c2cccc(NC(=O)CCCCCC(=O)Nc3ccccc3N)c2O[C@@H]1CN(C)C(=O)NC1CCCCC1 | i | i | i
Cc1ccn2c(-c3nnco3)c(C)nc2c1 | i | nt | nt
COc1ccc(CN(C)C[C@@H]2Oc3c(NC(=O)Nc4ccccc4)cccc3C(=O)N([C@@H](C)CO)C[C@H]2C)cc1 | i | i | i
COc1ccc(S(=O)(=O)N(C)C[C@@H]2Oc3ncc(C#Cc4cccc(F)c4)cc3C(=O)N([C@H](C)CO)C[C@@H]2C)cc1 | i | i | nt
COc1ccc(NC(=O)Nc2cccc3c2O[C@H](CN(C)Cc2ccc(C(=O)Nc4ccccc4N)cc2)[C@H](C)CN([C@@H](C)CO)C3=O)cc1 | i | i | i
C[C@H](CO)N1C[C@H](C)[C@H](CN(C)S(C)(=O)=O)Oc2ncc(C#Cc3cccc(F)c3)cc2C1=O | i | i | nt
Oc1ccccc1-c1cc(-c2ccc3c(c2)OCO3)cc(-c2ccccc2)n1 | i | nt | nt
C[C@H](CO)N1C[C@H](C)[C@H](CN(C)Cc2ccc(C(=O)Nc3ccccc3N)cc2)Oc2ccc(NC(=O)Nc3ccc4c(c3)OCO4)cc2CC1=O | i | 67 | i
C=C1C(=O)O[C@H]2C3=C(C)CCC[C@]3(C)C(=O)C[C@@H]12 | i | nt | nt
C[C@@H]1CN([C@@H](C)CO)C(=O)Cc2cc(NS(=O)(=O)c3ccc(F)cc3)ccc2O[C@@H]1CN(C)Cc1ccc(C(=O)Nc2ccccc2N)cc1 | i | i | i
Cc1ccc(S(=O)(=O)Nc2ccc3c(c2)C(=O)N([C@H](C)CO)C[C@@H](C)[C@H](CN(C)C(=O)Nc2cccc4ccccc24)O3)cc1 | i | i | i
COc1ccc(S(=O)(=O)N(C)C[C@H]2Oc3ccc(NS(=O)(=O)c4ccc(C)cc4)cc3CC(=O)N([C@@H](C)CO)C[C@H]2C)cc1 | i | i | i
C[C@H](CO)N1C[C@H](C)[C@@H](CN(C)C(=O)Nc2ccc(F)cc2)Oc2ccc(NC(=O)Cc3cn(C)c4ccccc34)cc2C1=O | i | i | i
C[C@@H]1CN([C@@H](C)CO)C(=O)c2cccc(NS(=O)(=O)c3ccc(Cl)cc3)c2O[C@H]1CN(C)C(=O)Nc1ccccc1 | i | i | i
COc1ccc(S(=O)(=O)N(C)C[C@H]2Oc3c(NC(=O)c4nc5ccccc5s4)cccc3C(=O)N([C@H](C)CO)C[C@H]2C)cc1 | i | i | i
COc1ccc(NC(=O)Nc2cccc3c2O[C@H](CN(C)S(=O)(=O)c2ccccc2)[C@H](C)CN([C@H](C)CO)C3=O)cc1 | i | i | i
C[C@H](CO)N1C[C@H](C)[C@@H](CN(C)Cc2ccncc2)Oc2ccc(NS(C)(=O)=O)cc2C1=O | i | i | i
C[C@@H]1CN([C@@H](C)CO)C(=O)c2cc(NC(=O)Nc3cccc4ccccc34)ccc2O[C@@H]1CN(C)Cc1ccc(Cl)c(Cl)c1 | i | i | nt
C[C@@H]1CCCCO[C@H](CN(C)CC2CCCCC2)[C@@H](C)CN([C@H](C)CO)C(=O)c2cc(NS(=O)(=O)c3ccc(Cl)cc3)ccc2O1 | i | i | i
Cc1ccc(S(=O)(=O)Nc2ccc3c(c2)CC(=O)N([C@H](C)CO)C[C@@H](C)[C@@H](CN(C)S(=O)(=O)c2cccs2)O3)cc1 | i | 68 | i
C[C@H](CO)N1C[C@H](C)[C@H](CN(C)S(=O)(=O)c2cn(C)cn2)Oc2ccc(NC(=O)Nc3ccc(F)cc3)cc2CC1=O | i | i | i
SMILES | YB-1 expr inh | T cruzi intra | INS-1E ATP HTS
C[C@@H]1CN([C@H](C)CO)C(=O)Cc2cc(NC(=O)Nc3ccc(C(F)(F)F)cc3)ccc2O[C@@H]1CN(C)Cc1ccc(C(=O)Nc2ccccc2N)cc1 | i | 83 | i
C[C@H](CO)N1C[C@H](C)[C@H](CN(C)S(=O)(=O)c2ccc(F)cc2)Oc2ccc(NC(=O)Nc3ccc(F)cc3)cc2CC1=O | i | i | i
C[C@H]1CN([C@@H](C)CO)C(=O)Cc2cc(NC(=O)Nc3ccc4c(c3)OCO4)ccc2O[C@H]1CN(C)C(=O)Nc1ccc(C(F)(F)F)cc1 | i | i | i
C[C@H]1CN([C@@H](C)CO)C(=O)Cc2cc(NC(=O)Nc3ccc(C(F)(F)F)cc3)ccc2O[C@H]1CN(C)Cc1ccc2c(c1)OCO2 | i | 59.7 | i
Cc1ccc(S(=O)(=O)N(C)C[C@@H]2Oc3ccc(NS(=O)(=O)c4ccc(Cl)cc4)cc3CC(=O)N([C@H](C)CO)C[C@H]2C)cc1 | i | i | i
C[C@H](CO)N1C[C@H](C)[C@H](CN(C)Cc2ccc(Oc3ccccc3)cc2)Oc2ccc(NC(=O)Nc3ccc(C(F)(F)F)cc3)cc2C1=O | i | 62.6 | nt
C[C@H]1CN([C@@H](C)CO)C(=O)Cc2cc(NC(=O)Nc3ccc(F)cc3)ccc2O[C@H]1CN(C)Cc1ccc2c(c1)OCO2 | i | i | i
C[C@@H]1CN([C@H](C)CO)C(=O)c2cccc(NC(=O)Nc3ccc(C(F)(F)F)cc3)c2O[C@H]1CN(C)C(=O)Nc1ccc2c(c1)OCO2 | i | 66.4 | i
C[C@H]1CN([C@@H](C)CO)C(=O)Cc2cc(NC(=O)NC3CCCCC3)ccc2O[C@@H]1CN(C)Cc1ccc2c(c1)OCO2 | i | i | i
C[C@H](CO)N1C[C@H](C)[C@@H](CN(C)Cc2ccc(C(=O)Nc3ccccc3N)cc2)Oc2c(NC(=O)c3nc4ccccc4s3)cccc2C1=O | i | 71 | i
O=C(CN1C(=O)COc2ccc(Cl)cc21)N1CCCC1 | i | nt | nt
C=C(C(=O)O)[C@@H]1CC[C@@]2(C)CCC=C(C)[C@@H]2C1 | i | nt | nt
COc1ccc(CN(C)C[C@@H]2Oc3c(NC(=O)c4nc5ccccc5s4)cccc3C(=O)N([C@H](C)CO)C[C@H]2C)cc1 | i | 57 | i
Cc1noc(C)c1NC(=O)Nc1cccc2c1O[C@H](CN(C)Cc1ccc(C(F)(F)F)cc1)[C@H](C)CN([C@@H](C)CO)C2=O | i | i | i
C[C@@H]1CN([C@H](C)CO)C(=O)c2cccc(NS(=O)(=O)c3ccc(Cl)cc3)c2O[C@@H]1CN(C)C(=O)Nc1ccc(C(F)(F)F)cc1 | i | i | i
C[C@@H]1CN([C@H](C)CO)C(=O)c2cccc(NC(=O)c3nc4ccccc4s3)c2O[C@H]1CN(C)CC1CCCCC1 | i | 58 | i

Assay outcomes deposited in PubChem by Broad Institute.
